Variants at the floor of the assay were thinned out.
B1: tRNA (parent)
chain: GUUCCGUUGGCGUAAUGGUAACGCGUCUCCCUCCUAAGGAGAAGACUGCGGGUUCGAGUCCCGUACGGAACG

Variants of: B1
Experiment: yeast fitness relative to wild type (ratio to wild type); higher = fitter; tRNA-Arg(CCU), competitive growth, 37 C, YPD
Method in brief: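 Variants of the tRNA-Arg(CCU) gene, chemically synthesised with a 3% per-site mutation rate at 69 sites, were placed at the native genomic locus in Saccharomyces cerevisiae. The pooled strains were competed in YPD at 37°C for 24 hours in six parallel replicates. Gene amplicons from the start population and from each end population were read by 100-nucleotide paired-end sequencing. Darwinian fitness relative to wild type came from changes in genotype frequencies; genotypes needed ≥ 100 starting reads, and estimates < 0.5 were set to 0.5.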

Point of comparison: A14G C27U C55A, yeast fitness 0.56. Against it:
- A14G A42C U54A — lower, ≤ 0.5
- A14G G38C A65C — lower, ≤ 0.5
- A14G C30G A57G — lower, ≤ 0.5
- A14G C31G C46G — higher, 0.577
- A14G A21G C27U A45C G48C C61G — lower, ≤ 0.5
- A14G G17A A37U A43U C62G — lower, ≤ 0.5
- A14G C33U G38A C55U — lower, ≤ 0.5
- A14G C55U A69U — lower, ≤ 0.5
- A14G A20U A40G U54C — lower, ≤ 0.5
- A14G C49U — higher, 0.908
- A14G C49G — higher, 0.815
- A14G C46G C62U — higher, 0.725
- A14G C27G C34G A37U C62U — lower, ≤ 0.5
- A14G G52A G56C A65G — lower, ≤ 0.5
- A14G C66G — higher, 0.761
- A14G A40C C60G — higher, 0.757
- A14G C30A G50A G51A A69G — lower, ≤ 0.5
- A14G G18C C29G C34U A45C — lower, ≤ 0.5
- A14G C27G A37G U59G — lower, ≤ 0.5
- A14G A21C C33A A43U C62U — lower, 0.558
- A14G A21C C29A — higher, 0.586
- A14G C24G A42C — lower, 0.512
- A14G C27G C31A C33G C49U G58C — lower, ≤ 0.5
- A14G A36G A45G A65U — lower, ≤ 0.5
- A14G G23C C27A — lower, ≤ 0.5
- A14G C34U A40G — lower, 0.541
- A14G G25A C30A G52C — lower, 0.548
- A14G C62A — lower, 0.533
- A14G G18A C30U — higher, 0.809
- A14G G50A — higher, 0.907
- A14G A40G G41A A45U U47C — lower, ≤ 0.5
- A14G C29G U47G G58A — lower, ≤ 0.5
- A14G G25C G51C C60U G67A — lower, ≤ 0.5
- A14G C34G A43C A65G — lower, 0.558
- A14G A42C G50C C66U — lower, ≤ 0.5
- A14G C29G C62U — higher, 0.573
- A14G A42C A43U U59A C62G A65U — lower, ≤ 0.5
- A14G G23A U35C A37C — lower, 0.5
- A14G A40G A42U G67C — higher, 0.665
- A14G G44A C46A G52A C66U — lower, ≤ 0.5
- A14G C31U C49A — lower, ≤ 0.5
- A14G C31U C49U — higher, 0.809
- A14G A37G C55G — lower, ≤ 0.5
- A14G A15C U53G C60U — lower, ≤ 0.5
- A14G G25A C46G A57C — lower, ≤ 0.5
- A14G C24G G25C C27A A40C G51A — lower, ≤ 0.5
- A14G A21C C34A U47C — lower, ≤ 0.5
- A14G A40U G58C — higher, 0.706
- A14G C46G — higher, 0.989
- A14G G58A A65U — higher, 0.782
- A14G G18C G50C — lower, ≤ 0.5
- A14G C46G A69U — higher, 0.861
- A14G C24A U26A C27G U32C C60U — lower, ≤ 0.5
- A14G C29G C31U C55U A69C — lower, ≤ 0.5
- A14G C24U A42C G50A — lower, ≤ 0.5
- A14G G23C C27A G51A — lower, ≤ 0.5
- A14G C22A C27U C29U G50U U54C G68C — lower, ≤ 0.5
- A14G A15U U35C — lower, ≤ 0.5
- A14G G41A U47A — higher, 0.591
- A14G A36U C46A — higher, 0.576
- A14G C34A G38C — higher, 0.676
- A14G C24G A65C — lower, ≤ 0.5
- A14G A15G C33G C34U A43C C49G — lower, ≤ 0.5
- A14G A15U G25C — lower, ≤ 0.5
- A14G C22A C29G C30G G48U — higher, 0.618
- A14G C29A — higher, 0.581
- A14G C31G G58A — lower, ≤ 0.5
- A14G A42U C62A — lower, ≤ 0.5
- A14G A40C U59G C60G — lower, ≤ 0.5
- A14G C24G A40G U53A G68C — lower, ≤ 0.5
- A14G C31U — higher, 0.932
- A14G C31A — higher, 0.752
- A14G A15C U26C G51C — lower, 0.512
- A14G C34G A43C — higher, 0.591
- A14G A36G G51C U59G — lower, ≤ 0.5
- A14G C34A A69C — higher, 0.605
- A14G A20C A57G — higher, 0.677
- A14G G18C C29G G56C — lower, ≤ 0.5
- A14G A20C — higher, 0.813
- A14G A20U — higher, 0.942
- A14G A20G — higher, 0.883
- A14G C27A A37C G44A — higher, 0.563
- A14G C24U G51A — lower, ≤ 0.5
- A14G A40C C60U C62G — lower, ≤ 0.5
- A14G G48C C62U — higher, 0.654
- A14G A37U A65C — lower, 0.543
- A14G G18C A21U C29G C66U — lower, ≤ 0.5
- A14G A43C G50A — lower, 0.558
- A14G C30A A45G C60G — higher, 0.668
- A14G G18C C31A A69U — lower, ≤ 0.5
- A14G A36G C66U — higher, 0.606
- A14G A20U C22G A43G A69C — lower, ≤ 0.5
- A14G C31G A69C — higher, 0.652
- A14G A20C A43U C55G — lower, ≤ 0.5
- A14G C29U C31U C33U — lower, 0.543
- A14G C33U A40U C62G — higher, 0.68
- A14G C31G A45U C62U — higher, 0.669
- A14G A21U G41C — lower, ≤ 0.5
- A14G A40G A43U G50C A69U — lower, ≤ 0.5
- A14C U59C C62A — lower, ≤ 0.5
- A14G A15U C30G — lower, ≤ 0.5
- A14G A21G C22U — lower, 0.555
- A14G A21U U59A — lower, ≤ 0.5
- A14G A15G A45U C62U — lower, ≤ 0.5
- A14G A65G A70U — higher, 0.566
- A14G G18A U26A — lower, ≤ 0.5
- A14G C34A C60A — lower, ≤ 0.5
- A14G A21G A70U — higher, 0.684
- A14G G39C C55A A65G — lower, ≤ 0.5
- A14G A21C A36C A43U C60A — lower, 0.554
- A14G C30A C34A A43C C62U G63A — lower, ≤ 0.5
- A14G C34U C66U A70U — lower, ≤ 0.5
- A14G G18C — lower, 0.559
- A14G C31A C46U G56C A69U — lower, ≤ 0.5
- A14G U16A C33A C55U — higher, 0.67
- A14G A36G A43C A65U — lower, ≤ 0.5
- A14G A57U — higher, 0.563
- A14G A57G — higher, 0.905
- A14G C22U — higher, 0.783
- A14G C22A — higher, 0.982
- A14G G18C C24G U28C C30U G48C U53A — higher, 0.665
- A14G C22U C34U C55A — higher, 0.583
- A14G A20C C22G C29U A69U — lower, ≤ 0.5
- A14G C29G A37G — lower, ≤ 0.5
- A14G C30G A36C — lower, 0.525
- A14G C30U A42G A57U — lower, ≤ 0.5
- A14G A40G G41A A45U — higher, 0.686
- A14G A45U — higher, 0.746
- A14G A45G — higher, 0.919
- A14G A20G C22G U59C A65U — lower, ≤ 0.5
- A14G G17A C34U C55G — lower, ≤ 0.5
- A14G A15U G68U — lower, ≤ 0.5
- A14G A45G A65U G68C — lower, ≤ 0.5
- A14G G48C U64C — higher, 0.715
- A14G G48C U64G — lower, 0.503
- A14G C34G A43C A70G — lower, ≤ 0.5
- A14G G63C — higher, 0.78
- A14G C60G — lower, 0.507
- A14G C60A — lower, 0.523
- A14G C27U C33U U35C — lower, ≤ 0.5
- A14G C31U C55A A70G — lower, ≤ 0.5
- A14G A15U G67U — lower, ≤ 0.5
- A14G G39C — higher, 0.678
- A14G C29U G41A G63A — lower, ≤ 0.5
- A14G C49G C66U — lower, 0.526
- A14G C62U G68C — lower, ≤ 0.5
- A14G G68U — higher, 0.826
- A14G G68C — higher, 0.78
- A14G G38C A57G A70G — lower, ≤ 0.5
- A14G G56A — higher, 0.805
- A14G C49G A57G — lower, 0.557
- A14G G48A — higher, 0.868
- A14G C22U C29G C33G A37G — lower, ≤ 0.5
- A14G C31A U47C A70U — lower, ≤ 0.5
- A14G C33U — higher, 0.616
- A14G C33G — lower, ≤ 0.5
- A14G C33A — lower, 0.516
- A14G A21C C30G C55G C66U G67A — lower, ≤ 0.5
- A14G A15G G68C — lower, 0.537
- A14G C49U U54C — lower, ≤ 0.5
- A14G C34G C61A — lower, ≤ 0.5
- A14G C24U A65C — lower, 0.542
- A14G A21G C27U A45C G48C — lower, ≤ 0.5
- A14G G52C A70U — lower, ≤ 0.5
- A14G G39C G68A A70U — lower, ≤ 0.5
- A14G C22U C49A — lower, ≤ 0.5

Reference: the RNAGym collection of RNA variant scans (doi:10.1126/science.aae0568)
